Results pooled from the literature.
Protocols differ between the studies behind these lines.
Target: Tyrosine-protein kinase Fyn (FYN, Homo sapiens, UniProt P06241)

| Structure (SMILES) | assay | conditions | endpoint | result |
| --- | --- | --- | --- | --- |
| C#Cc1n[nH]c2c(-c3cn([C@@H](C)c4ccccn4)c(=O)[nH]c3=O)cc(F)cc12 | enzyme activity, inhibitor | 0.1 µM | inhibition | 1.4% |
| Cc1ncc(C)n2nc(/C=C/c3nc(N4CCCC4)cc(N4CCOCC4)n3)nc12 | enzyme activity, inhibitor | 10 µM | inhibition | 9% |
| O=C(Nc1cccnn1)N1CCN([C@@H]2CCOc3cc(C(F)(F)F)ccc32)CC1 | enzyme activity, inhibitor | 20 µM | inhibition | 0% |
| Cn1cncc1[C@](O)(COc1ccc(C#N)cc1-c1ccc(OC(F)(F)F)cc1)c1ccc(C#N)cc1 | cell-free assay, competition with immobilised ligand | 1 µM | remaining binding | 100% |
| O=c1[nH]c2ccccc2n1C1CCN(Cc2ccc(-c3[nH]c4cc5ncnc5cc4nc3-c3ccccc3)cc2)CC1 | cell-free assay | 0.5 µM | remaining signal | 101% |
| Nc1ncc(-c2nc(N3CCOCC3)nc(N3CCOCC3)n2)c(C(F)F)n1 | binding, competition with immobilised ligand | 10 µM | remaining binding | 100% |
| COc1ncccc1-c1cnn2ccc(N3CCN(C(=O)OC(C)C)CC3)nc12 | binding, competition with immobilised ligand | 1 µM | remaining binding | 49% |
| Cc1nn(C)cc1-c1nc2c(N3CCN(Cc4ccc(Cl)cc4)CC3)c(Cl)cnc2[nH]1 | binding, competition with immobilised ligand | 1 µM | remaining binding | 100% |
| N#CC1(c2ccccn2)CCN(Cc2cc(C(=O)O)c(=O)n3ccccc23)CC1 | cell-free assay, competition with immobilised ligand | 1 µM | remaining binding | 99% |
| Cn1cc(-c2cccc(N3CCc4c(sc5c4CC(C)(C)C5)C3=O)c2CO)cc(Nc2ccncn2)c1=O | enzyme activity, inhibitor | 1 µM | inhibition | 6% |
| C#Cc1n[nH]c2c(-c3cn([C@@H](C)c4ccccc4)c(=O)[nH]c3=O)cc(F)cc12 | enzyme activity, inhibitor | 0.1 µM | inhibition | 0.7% |
| CC(C)(C)c1cc(C=C(C#N)C#N)cc(Br)c1O | enzyme activity, inhibitor | 0.5 µM | remaining activity | 67.2% |
| Cn1cc(-c2cc(F)cc(N3CCn4c(cc5c4CCCC5)C3=O)c2CO)cc(Nc2ccc(N3CCN(C4COC4)CC3)cn2)c1=O | enzyme activity, inhibitor | 0.1 µM | inhibition | 8% |
